Experiments:
[1] = system: brain and liver proteomes; assay: CC-ABPP of in vivo protein targets of alkyne analogues; conditions: 10 mg/kg, i.p., 2 hr, FAAH(+/+) and (-/-) mice
Procedure, shortened: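 Alkyne-tagged test compound given i.p. at 10 mg/kg to FAAH(+/+) and FAAH(-/-) mice; vehicle-treated mice of both genotypes served as controls. After 2 hr, mice were sacrificed and brain and liver proteomes collected. Proteomes were conjugated to a rhodamine-azide tag under click-chemistry conditions and resolved by gel with in-gel fluorescence scanning. FAAH was assigned as the 60 kDa band missing in FAAH(-/-) mice.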

[2] = target: T1, FAAH (Homo sapiens, UniProt O00519); assay: FAAH inhibition kinetics, enzyme-coupled assay with oleamide as substrate; assay type: biochemical
T1 sequence (O00519 1-579): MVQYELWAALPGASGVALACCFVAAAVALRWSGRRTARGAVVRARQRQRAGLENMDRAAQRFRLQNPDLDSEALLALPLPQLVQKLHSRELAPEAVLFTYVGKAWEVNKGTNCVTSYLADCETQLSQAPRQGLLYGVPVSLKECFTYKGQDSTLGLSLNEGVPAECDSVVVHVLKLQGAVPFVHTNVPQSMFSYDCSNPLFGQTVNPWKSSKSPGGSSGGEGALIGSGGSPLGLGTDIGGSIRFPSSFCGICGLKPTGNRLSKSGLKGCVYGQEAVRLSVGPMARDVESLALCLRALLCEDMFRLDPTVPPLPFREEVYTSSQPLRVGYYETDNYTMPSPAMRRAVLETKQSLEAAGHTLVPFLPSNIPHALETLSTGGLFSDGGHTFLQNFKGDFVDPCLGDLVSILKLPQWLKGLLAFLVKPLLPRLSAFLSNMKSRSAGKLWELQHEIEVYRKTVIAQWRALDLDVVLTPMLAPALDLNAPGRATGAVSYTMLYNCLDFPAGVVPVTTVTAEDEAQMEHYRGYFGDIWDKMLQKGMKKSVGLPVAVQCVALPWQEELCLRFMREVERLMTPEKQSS

[3] = target: T1, FAAH; assay: Inhibitor potency; assay type: biochemical; conditions: read-out: kinact/Ki hFAAH
Procedure, shortened: (§1)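 Purified recombinant FAAH (human, rat, or humanized rat h/rFAAH) in an enzyme-coupled assay with oleamide as substrate. FAAH hydrolysis releases ammonia, which is coupled to stoichiometric NAD+ formation, read continuously. NAD+ production is linear over 40 min without inhibitor. Test compound is added from a DMSO stock. kinact and Ki are derived from progress curves and saturation plots fitted to a covalent inactivation model.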

[4] = target: T2, rFAAH (Rattus norvegicus, UniProt P97612); assay: Inhibitor potency; assay type: biochemical; conditions: read-out: kinact/Ki rFAAH
T2 sequence (P97612 1-579): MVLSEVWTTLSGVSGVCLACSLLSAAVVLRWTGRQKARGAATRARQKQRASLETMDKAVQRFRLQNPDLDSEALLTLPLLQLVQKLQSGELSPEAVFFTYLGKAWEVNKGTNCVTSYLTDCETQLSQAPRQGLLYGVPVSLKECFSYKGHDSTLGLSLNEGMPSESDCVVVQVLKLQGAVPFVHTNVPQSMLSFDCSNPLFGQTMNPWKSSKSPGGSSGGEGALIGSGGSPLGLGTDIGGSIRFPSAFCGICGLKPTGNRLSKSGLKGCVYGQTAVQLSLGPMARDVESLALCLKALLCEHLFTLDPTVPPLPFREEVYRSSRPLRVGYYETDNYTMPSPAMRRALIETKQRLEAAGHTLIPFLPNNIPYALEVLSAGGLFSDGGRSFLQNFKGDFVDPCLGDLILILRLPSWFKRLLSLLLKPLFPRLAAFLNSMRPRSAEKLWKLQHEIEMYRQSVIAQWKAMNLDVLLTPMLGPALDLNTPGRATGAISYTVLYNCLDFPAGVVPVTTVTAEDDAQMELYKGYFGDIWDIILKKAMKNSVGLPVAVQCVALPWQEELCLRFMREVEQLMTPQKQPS
Procedure, shortened: as §1

[5] = target: T3, h/rFAAH ('humanized' rat-FAAH) (Rattus norvegicus, UniProt P97612, A377T/F194Y/I491V/L192F/S435N/V495M); assay: Inhibitor potency; assay type: biochemical; conditions: read-out: kinact/Ki h/rFAAH
T3 sequence (P97612 30-579 L192F/F194Y/A377T/S435N/I491V/V495M limits assumed): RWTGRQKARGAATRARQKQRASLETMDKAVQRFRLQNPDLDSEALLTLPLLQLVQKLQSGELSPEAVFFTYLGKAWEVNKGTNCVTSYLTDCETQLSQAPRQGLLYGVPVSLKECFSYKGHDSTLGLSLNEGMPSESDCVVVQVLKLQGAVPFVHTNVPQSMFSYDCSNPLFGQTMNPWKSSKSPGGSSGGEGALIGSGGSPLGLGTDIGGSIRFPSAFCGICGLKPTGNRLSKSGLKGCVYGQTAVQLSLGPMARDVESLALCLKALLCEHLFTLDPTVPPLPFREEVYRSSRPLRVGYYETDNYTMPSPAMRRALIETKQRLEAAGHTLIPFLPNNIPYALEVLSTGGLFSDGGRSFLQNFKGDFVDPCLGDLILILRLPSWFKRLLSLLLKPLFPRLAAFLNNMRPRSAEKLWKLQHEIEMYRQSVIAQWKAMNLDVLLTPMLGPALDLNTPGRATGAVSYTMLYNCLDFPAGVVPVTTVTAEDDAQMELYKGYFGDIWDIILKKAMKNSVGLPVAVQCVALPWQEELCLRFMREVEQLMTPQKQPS
Procedure, shortened: as §1

[6] = target: T4, human FAAH-2 (Homo sapiens, UniProt Q6GMR7); assay: Inhibition of FAAH-2; assay type: biochemical
T4 sequence (Q6GMR7 1-532): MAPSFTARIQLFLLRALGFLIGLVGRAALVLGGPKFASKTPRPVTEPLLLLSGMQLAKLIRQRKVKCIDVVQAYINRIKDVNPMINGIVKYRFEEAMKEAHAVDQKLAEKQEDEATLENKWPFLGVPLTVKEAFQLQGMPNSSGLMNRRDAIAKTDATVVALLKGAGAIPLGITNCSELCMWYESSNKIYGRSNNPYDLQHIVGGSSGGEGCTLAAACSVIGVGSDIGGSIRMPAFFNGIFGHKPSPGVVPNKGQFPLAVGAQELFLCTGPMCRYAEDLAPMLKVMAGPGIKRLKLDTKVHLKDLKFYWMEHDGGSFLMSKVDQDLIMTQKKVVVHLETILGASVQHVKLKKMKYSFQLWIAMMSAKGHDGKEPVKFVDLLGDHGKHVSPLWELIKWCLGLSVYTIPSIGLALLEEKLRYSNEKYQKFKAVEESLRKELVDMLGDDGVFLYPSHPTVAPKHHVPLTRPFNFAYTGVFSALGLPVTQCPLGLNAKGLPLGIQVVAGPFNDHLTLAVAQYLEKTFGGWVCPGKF

[7] = target: T5, FAAH in the brain (Mus musculus, UniProt O08914); assay: Competitive ABPP with FP-rhodamine, brain of treated mice; assay type: in vivo; conditions: for inactivation of FAAH in the brain: time course 1 to 24 hrs
T5 sequence (O08914 1-579): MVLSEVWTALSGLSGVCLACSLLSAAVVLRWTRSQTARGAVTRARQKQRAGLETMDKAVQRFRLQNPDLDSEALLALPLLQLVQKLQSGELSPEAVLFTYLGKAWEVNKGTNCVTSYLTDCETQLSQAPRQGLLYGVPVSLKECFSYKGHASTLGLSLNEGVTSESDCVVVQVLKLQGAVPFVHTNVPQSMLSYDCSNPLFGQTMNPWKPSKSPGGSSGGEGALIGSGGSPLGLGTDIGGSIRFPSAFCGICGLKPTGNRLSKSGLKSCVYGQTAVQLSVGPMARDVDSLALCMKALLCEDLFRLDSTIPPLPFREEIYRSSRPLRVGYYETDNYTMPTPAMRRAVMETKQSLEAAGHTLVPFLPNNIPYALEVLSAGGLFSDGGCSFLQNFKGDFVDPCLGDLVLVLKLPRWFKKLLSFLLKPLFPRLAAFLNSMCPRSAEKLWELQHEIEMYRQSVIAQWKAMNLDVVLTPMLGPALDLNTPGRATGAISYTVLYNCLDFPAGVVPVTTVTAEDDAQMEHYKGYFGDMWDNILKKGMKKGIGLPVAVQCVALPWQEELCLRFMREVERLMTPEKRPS

[8] = system: brain and liver levels of AEA, PEA, OEA, 2-AG; assay: Tissue levels of FAAH substrates; assay type: in vivo, mice
[9] = system: CFA model of inflammatory pain; assay: CFA model of inflammatory pain, mechanical allodynia; assay type: in vivo, rat; conditions: for effect on mechanical allodynia in rats not treated with PF-3845: SR141716 10 mg/kg, SR144528 30 mg/kg, i.p.
Procedure, shortened: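 Male Sprague-Dawley rats (200–250 g) received 0.15 ml CFA into the left hind paw plantar surface. On day 5, mechanical paw withdrawal thresholds were taken with von Frey hairs by the Dixon up-down method. Test compound was then given orally (1–30 mg/kg) in 5% N,N-dimethylacetamide/95% (40% 2-hydroxypropyl-β-cyclodextrin in water), and thresholds were re-measured 4 hr post-dose. Naproxen (10 mg/kg p.o.) served as reference. n=8/group; ANOVA, unpaired t-tests.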

[10] = system: FAAH activity and NAEs in brain, blood leukocytes/plasma, liver; assay: FAAH activity and NAE levels in tissues and blood of treated rats; assay type: in vivo, rat; conditions: 4 hr
[11] = system: liver serine hydrolases (carboxylesterases); assay: Competitive ABPP with FP-rhodamine, liver of treated mice; assay type: in vivo; conditions: 10 mg/kg, i.p., 2 hr

Molecule: C#CCCCCCCCCCNC(=O)Oc1cccc(-c2cccc(C(N)=O)c2)c1 [JP104]
- proteins labeled in brain (CC-ABPP) ([1]; brain): selectively reacted with a single protein in mouse brain
- proteins labeled in liver (CC-ABPP) ([1]; liver): labeling a number of proteins that were found in both FAAH(+/+) and (-/-) mice

Molecule: O=C(Nc1cccnc1)N1CCC(Cc2cccc(Oc3ccc(C(F)(F)F)cn3)c2)CC1 [PF-3845]
- kinact [2]: 0.0033 ± 0.0002 s⁻¹
- kinact/KI [2]: 14300 M⁻¹ s⁻¹
- improvement in potency ([2]; PF-3845 versus PF-750 (structure comparison)): ~20 fold
- fold higher kinact/Ki value for FAAH ([2]; compared to PF-750 or URB597): 10-20 fold
- kinact/KI [3]: 12600 M⁻¹ s⁻¹
- kinact/KI [4]: 3900 ± 780 M⁻¹ s⁻¹
- kinact/KI [5]: 13300 M⁻¹ s⁻¹
- IC50 [6]: > 10 µM
- inhibition of other FP-reactive serine hydrolases in brain ([7]; 10 mg/kg, i.p., mice): none of the other FP-reactive serine hydrolases in this tissue were inhibited
- inactivation of FAAH in the brain ([7]; 10 mg/kg, i.p., mice): rapid and complete inactivation of FAAH in the brain
- inhibition at 10 mg/kg ([7]; mouse, ip, read-out: brain FAAH inhibited at 24 hr): > 75%
- levels of 2-AG in brain or liver ([8]; 10 mg/kg, i.p., mice): did not show changes
- elevations in brain levels of AEA (and other NAEs PEA, OEA) ([8]; 10 mg/kg, i.p., mice, brain): > 10 fold
- time NAE elevations maintained at maximal levels (up to) ([8]; 10 mg/kg, i.p., mice, brain): 7 to 12 h
- time of peak elevation in NAEs ([8]; 10 mg/kg, i.p., mice, brain): ~3 h
- AEA, PEA, OEA levels at 24 hrs post-treatment ([8]; 10 mg/kg, i.p., mice, brain, 24 hrs): significant elevations
- AEA, PEA and OEA levels in liver tissue ([8]; 10 mg/kg, i.p., mice, liver): significant elevations
- endocannabinoid (AEA or 2-AG) levels in FAAH(-/-) mice ([8]; FAAH(-/-) mice): did not alter
- duration of high AEA elevations ([8]; mice): at least 7 hrs
- efficacy in CFA model at 1 mg/kg ([9]; 1 mg/kg p.o., 4 hr): efficacy was not observed
- inhibition of mechanical allodynia, time course 2-8 hrs ([9]; 10 mg/kg, p.o., 2-8 hrs post-administration): significant inhibition of mechanical allodynia at all time points tested
- minimum effective dose (MED), inhibition of mechanical allodynia ([9]; p.o., 1-30 mg/kg, rats, 4 hr post-dosing): 3 mg/kg
- inhibition of pain responses at 10 and 30 mg/kg ([9]; p.o., 10 and 30 mg/kg, versus naproxen 10 mg/kg p.o.): equivalent, if not greater degree than the nonsteroidal anti-inflammatory drug naproxen
- blockade of FAAH activity at 1 mg/kg ([10]; 1 mg/kg p.o.): near-complete blockade of FAAH activity
- elevations in AEA at 1 mg/kg ([10]; 1 mg/kg p.o.): close to maximal elevations in AEA
- increase of OEA and PEA in brain ([10]; p.o., brain): ~10 fold
- maximal elevation of AEA in brain and plasma ([10]; p.o., brain and plasma): ~10 fold
- increase of OEA and PEA in plasma ([10]; p.o., plasma): ~3 fold

Molecule: SR144528 [reference compound]
- effect on mechanical allodynia in rats not treated with PF-3845 [9]: neither the CB1 nor CB2 antagonist displayed significant effects

Molecule: NC(=O)c1cccc(-c2cccc(OC(=O)NC3CCCCC3)c2)c1 [URB597, cyclohexyl carbamic acid 3′-carbamoyl-biphenyl-3-yl ester, reference compound]
- inhibition of other FP-reactive serine hydrolases in brain ([7]; 10 mg/kg, i.p., mice): none of the other FP-reactive serine hydrolases in this tissue were inhibited
- brain FAAH activity at 24 hr ([7]; 10 mg/kg, i.p., mice, 24 hr): nearly wild type levels of brain FAAH activity
- inactivation of FAAH in the brain ([7]; 10 mg/kg, i.p., mice): rapid and complete inactivation of FAAH in the brain
- blockade of FP-labeling of additional liver serine hydrolases [11]: blocked FP-labeling of several additional liver serine hydrolases
- time by which AEA levels return to near-baseline ([8]; 10 mg/kg, i.p., mice, brain): up to 7 hrs

Molecule: Cc1c(C(=O)NN2CCCCC2)nn(-c2ccc(Cl)cc2Cl)c1-c1ccc(Cl)cc1 [SR141716, reference compound]
- effect on mechanical allodynia in rats not treated with PF-3845 [9]: neither the CB1 nor CB2 antagonist displayed significant effects

Reference: PMC2692831 (Chemistry & biology, 2009)
